# Biological target: T1, WT human SLACK (Homo sapiens, UniProt Q5JUK3)
# T1 sequence (Q5JUK3 1-1235 isoform Q5JUK3-3): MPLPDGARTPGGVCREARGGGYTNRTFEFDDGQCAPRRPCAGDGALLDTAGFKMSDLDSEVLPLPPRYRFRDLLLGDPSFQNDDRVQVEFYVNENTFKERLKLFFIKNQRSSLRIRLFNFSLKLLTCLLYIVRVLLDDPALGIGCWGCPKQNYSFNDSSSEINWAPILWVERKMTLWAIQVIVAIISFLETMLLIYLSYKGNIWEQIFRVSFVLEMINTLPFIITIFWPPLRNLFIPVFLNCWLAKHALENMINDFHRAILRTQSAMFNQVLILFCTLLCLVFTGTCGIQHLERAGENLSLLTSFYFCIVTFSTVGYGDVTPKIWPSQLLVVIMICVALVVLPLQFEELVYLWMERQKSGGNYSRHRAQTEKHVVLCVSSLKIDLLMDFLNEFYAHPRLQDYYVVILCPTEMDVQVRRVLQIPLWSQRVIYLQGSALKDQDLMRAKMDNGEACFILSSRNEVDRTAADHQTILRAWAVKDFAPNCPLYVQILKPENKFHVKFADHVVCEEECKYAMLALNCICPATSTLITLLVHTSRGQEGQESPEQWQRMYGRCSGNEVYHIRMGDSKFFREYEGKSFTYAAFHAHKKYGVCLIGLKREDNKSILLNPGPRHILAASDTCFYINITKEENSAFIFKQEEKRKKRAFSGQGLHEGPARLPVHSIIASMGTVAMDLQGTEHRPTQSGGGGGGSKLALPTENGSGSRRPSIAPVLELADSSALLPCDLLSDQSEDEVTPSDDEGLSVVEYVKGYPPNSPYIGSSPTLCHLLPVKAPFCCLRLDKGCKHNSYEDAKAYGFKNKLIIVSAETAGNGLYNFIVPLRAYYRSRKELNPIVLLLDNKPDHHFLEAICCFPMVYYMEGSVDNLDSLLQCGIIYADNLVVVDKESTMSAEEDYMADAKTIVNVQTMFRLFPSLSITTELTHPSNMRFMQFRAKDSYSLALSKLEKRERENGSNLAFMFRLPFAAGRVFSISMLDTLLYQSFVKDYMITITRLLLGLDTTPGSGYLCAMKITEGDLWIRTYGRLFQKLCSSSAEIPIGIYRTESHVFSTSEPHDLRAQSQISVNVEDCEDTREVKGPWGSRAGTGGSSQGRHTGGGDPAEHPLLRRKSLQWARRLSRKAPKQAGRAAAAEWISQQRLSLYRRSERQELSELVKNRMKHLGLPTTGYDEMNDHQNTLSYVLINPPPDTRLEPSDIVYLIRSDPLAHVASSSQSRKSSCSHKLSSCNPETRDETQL
# Test: Tl+ flux assay in HEK-293 cells stably expressing WT human SLACK
# Assay type: cell-based
# Details: for IC50 / EC50: CRC; for Mode: Tl+ flux, HEK-293 cells expressing WT SLACK
# How it was run: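 Stably transfected HEK-293 cells expressing wild-type human SLACK; thallium flux read-out. IC50 or EC50 taken from concentration-response curves, and each compound classed as inhibitor, activator or not active. Efficacy is the response amplitude at 30 μM test compound, as a percentage of the maximum response to a reference SLACK inhibitor (for inhibitors) or loxapine (for activators).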
# [1] = IC50 for compounds of mode Inh (also cells printed Inactive)
IC50 / EC50 [1],Mode,IC50 / EC50 (EC50 for compounds of mode Act) [µM],SMILES
Inactive,Inactive,–,CCNc1ccccc1S(=O)(=O)N1CC(c2nc(-c3ccsc3)no2)C1 [Compound 29]
>10 µM,–,–,CCOc1ccccc1S(=O)(=O)[C@H]1C[C@H](c2nc(-c3ccc(F)cc3)no2)C1 [Compound 73b]
Inactive,Inactive,–,"O=S(=O)(c1ccc(Cl)cc1)N1CC(c2nc(-c3ccsc3)no2)C1 [Compound 16, 5-(1-((4-Chlorophenyl)sulfonyl)azetidin-3-yl)-3-(thiophen-3-yl)-1,2,4-oxadiazole]"
>10 µM,–,–,"O=S(=O)(c1ccccc1N1CCCCC1)N1CC(c2nc(-c3ccc(F)cc3)no2)C1 [Compound 118, 3-(4-Fluorophenyl)-5-(1-((2-(piperidin-1-yl)phenyl)sulfonyl)azetidin-3-yl)-1,2,4-oxadiazole]"
–,–,2.5,"O=S(=O)(c1ccccc1OC1COC1)N1CC(c2nc(-c3ccc(F)cc3)no2)C1 [Compound 115, 3-(4-Fluorophenyl)-5-(1-((2-(oxetan-3-yloxy)phenyl)sulfonyl)azetidin-3-yl)-1,2,4-oxadiazole]"
Inactive,Inactive,–,CCOc1ccccc1S(=O)(=O)c1ccc(-c2nc(-c3ccc(F)cc3)no2)cc1 [Compound 77]
5.8 µM,–,–,"O=S(=O)(c1ccccc1OC1CCCC1)N1CC(c2nc(-c3ccc(F)cc3)no2)C1 [Compound 116, 5-(1-((2-(cyclopentyloxy)phenyl)sulfonyl)azetidin-3-yl)-3-(4-fluorophenyl)-1,2,4-oxadiazole]"
Inactive,Inactive,–,"Cc1ccc(S(=O)(=O)N2CC(c3nc(-c4ccsc4)no3)C2)cc1 [Compound 22, 3-(Thiophen-3-yl)-5-(1-tosylazetidin-3-yl)-1,2,4-oxadiazole]"
–,–,6.2,"O=S(=O)(c1cccc(C(F)(F)F)c1)N1CC(c2nc(-c3ccsc3)no2)C1 [Compound 18, 3-(Thiophen-3-yl)-5-(1-((3-(trifluoromethyl)phenyl)sulfonyl)azetidin-3-yl)-1,2,4-oxadiazole]"
–,–,>10,CCOc1ccccc1S(=O)(=O)N1CC(c2nnc(-c3ccc(F)cc3)o2)C1 [Compound 81]
7.9 µM,–,–,"CCOc1ccccc1S(=O)(=O)N1CC(c2nc(-c3ccccc3F)no2)C1 [Compound 41, 5-(1-((2-Ethoxyphenyl)sulfonyl)azetidin-3-yl)-3-(2-fluorophenyl)-1,2,4-oxadiazole]"
>10 µM,–,–,CCOc1ccccc1S(=O)(=O)N1CC[C@@H](c2nc(-c3ccc(F)cc3)no2)C1 [Compound 74]
–,–,10,CCOc1ccccc1S(=O)(=O)N1CC(c2ncc(-c3ccc(F)cc3)o2)C1 [Compound 97]
–,–,>10,CCOc1ccccc1S(=O)(=O)N1CC(c2nnc(-c3ccc(F)cc3)[nH]2)C1 [Compound 86]
–,–,>10,O=S(=O)(c1cccn2cnnc12)N1CC(c2nc(-c3ccc(F)cc3)no2)C1 [Compound 132]
>10 µM,–,–,CCOc1ncccc1S(=O)(=O)N1CC(c2nc(-c3ccc(F)cc3)no2)C1 [Compound 111]
Inactive,Inactive,–,"COc1cccc(S(=O)(=O)N2CC(c3nc(-c4ccsc4)no3)C2)c1 [Compound 24, 5-(1-((3-Methoxyphenyl)sulfonyl)azetidin-3-yl)-3-(thiophen-3-yl)-1,2,4-oxadiazole]"
>10 µM,–,–,"CCOc1ccccc1S(=O)(=O)N1CC(c2nc(-c3cccc(C)c3)no2)C1 [Compound 51, 5-(1-((2-Ethoxyphenyl)sulfonyl)azetidin-3-yl)-3-(m-tolyl)-1,2,4-oxadiazole]"
Inactive,Inactive,–,CCOc1ccccc1S(=O)(=O)[C@H]1C[C@@H](c2nc(-c3ccc(F)cc3)no2)C1 [Compound 73a]
–,–,4.0,CCOc1ccccc1S(=O)(=O)N1CC(C)(c2nc(-c3ccc(F)cc3)no2)C1 [Compound 69]

IC50 / EC50 [1],Mode,IC50 / EC50 (EC50 for compounds of mode Act) [µM],SMILES
>10 µM,–,–,CCOc1ccccc1S(=O)(=O)C1CN(c2nc(-c3ccc(F)cc3)no2)C1 [Compound 71]
>10 µM,–,–,CCOc1ccccc1S(=O)(=O)N1CC[C@H](c2nc(-c3ccc(F)cc3)no2)C1 [Compound 75]
11 µM,–,–,"CCOc1ccccc1S(=O)(=O)N1CC(c2nc(-c3ccc(Cl)cc3)no2)C1 [Compound 46, 3-(4-Chlorophenyl)-5-(1-((2-ethoxyphenyl)sulfonyl)azetidin-3-yl)-1,2,4-oxadiazole]"
Inactive,Inactive,–,"CCOc1ccccc1S(=O)(=O)N1CC(c2nc(-c3ccc(C)cc3)no2)C1 [Compound 52, 5-(1-((2-Ethoxyphenyl)sulfonyl)azetidin-3-yl)-3-(p-tolyl)-1,2,4-oxadiazole]"
Inactive,Inactive,–,"O=S(=O)(c1ccc(F)cc1)N1CC(c2nc(-c3ccsc3)no2)C1 [Compound 13, 5-(1-((4-Fluorophenyl)sulfonyl)azetidin-3-yl)-3-(thiophen-3-yl)-1,2,4-oxadiazole]"
9.2 µM,–,–,CCOc1ccccc1S(=O)(=O)N1CC(F)(c2nc(-c3ccc(F)cc3)no2)C1 [Compound 70]
Inactive,Inactive,–,"CCOc1ccccc1S(=O)(=O)N1CC(c2nc(-c3nccs3)no2)C1 [Compound 61, 5-(1-((2-Ethoxyphenyl)sulfonyl)azetidin-3-yl)-3-(thiazol-2-yl)-1,2,4-oxadiazole]"
–,–,7.5,"O=S(=O)(c1ccccc1Cl)N1CC(c2nc(-c3ccsc3)no2)C1 [Compound 14, 5-(1-((2-Chlorophenyl)sulfonyl)azetidin-3-yl)-3-(thiophen-3-yl)-1,2,4-oxadiazole]"
Inactive,Inactive,–,"CCOc1ccccc1S(=O)(=O)N1CC(c2nc(-c3ccccn3)no2)C1 [Compound 64, 5-(1-((2-Ethoxyphenyl)sulfonyl)azetidin-3-yl)-3-(pyridin-2-yl)-1,2,4-oxadiazole]"
>10 µM,–,–,CCOc1ccccc1S(=O)(=O)N1CC(c2nc(-c3ccc(F)cc3)cn2C)C1 [Compound 100]
Inactive,Inactive,–,CCOc1ccccc1S(=O)(=O)N1CC(c2cc(-c3ccc(F)cc3)on2)C1 [Compound 102]
–,–,>10,"CCOc1ccccc1S(=O)(=O)N1CC(c2nc(-c3ccccc3C)no2)C1 [Compound 50, 5-(1-((2-Ethoxyphenyl)sulfonyl)azetidin-3-yl)-3-(o-tolyl)-1,2,4-oxadiazole]"
>10 µM,–,–,"CCOc1ccccc1S(=O)(=O)N1CC(c2nc(-c3ccco3)no2)C1 [Compound 63, 5-(1-((2-Ethoxyphenyl)sulfonyl)azetidin-3-yl)-3-(furan-2-yl)-1,2,4-oxadiazole]"
Inactive,Inactive,–,"CCOc1ccccc1S(=O)(=O)N1CC(c2nc(-c3ccc(F)cn3)no2)C1 [Compound 67, 5-(1-((2-Ethoxyphenyl)sulfonyl)azetidin-3-yl)-3-(5-fluoropyridin-2-yl)-1,2,4-oxadiazole]"
Inactive,Inactive,–,"CCOc1ccccc1S(=O)(=O)N1CC(c2nc(-c3cccc(Cl)c3)no2)C1 [Compound 45, 3-(3-Chlorophenyl)-5-(1-((2-ethoxyphenyl)sulfonyl)azetidin-3-yl)-1,2,4-oxadiazole]"
Inactive,Inactive,–,CCOc1ccccc1S(=O)(=O)N1CC(c2cc(-c3ccc(F)cc3)no2)C1 [Compound 92]
>10 µM,–,–,CCCc1ccccc1S(=O)(=O)N1CC(c2nc(-c3ccsc3)no2)C1 [Compound 30]
6.0 µM,–,–,"O=S(=O)(c1ccccc1OCC1CC1)N1CC(c2nc(-c3ccc(F)cc3)no2)C1 [Compound 114, 5-(1-((2-(Cyclopropylmethoxy)phenyl)sulfonyl)azetidin-3-yl)-3-(4-fluorophenyl)-1,2,4-oxadiazole]"
–,–,>10,CCOc1ccccc1C(C)N1CC(c2nc(-c3ccsc3)no2)C1 (centres unmarked) [Compound 32]
